Compound activity as filed in PubChem BioAssay.
Shown are actives, neighbours in structure and some others; about 2.4% of the full set was active somewhere.
FID counter: counter-screen for HCV NS3 helicase inhibitors: DNA intercalator displacement | AID 1845 | 290,000 tested, 0.17% active | DNA fluorescent intercalator displacement, fluorescence | inhibition, % at 7.9 µM; in the data active = inhibition above about 37%;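 note: 0% = vehicle and 100% = reference compound; higher means more ethidium bromide displaced from hairpin DNA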
Apaf-1 inh: blocks human Apaf-1 apoptosome activity. O14727. reconstituted apoptosome caspase-3 activity, DEVD-Rh110 fluorescence. inhibition, % at 20 µM. 330,000 tested, 0.71% active. AID 489030; active = inhibition of at least 40% at 20 µM;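 note: plate controls were DMSO wells for no effect and DEVD-CHO caspase inhibitor wells for full effect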
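Material: cell-free apoptosome with Apaf-1, procaspase-3 and caspase-9; Buffer or medium: Hepes pH 7.5 with detergent and BSA; Reagent: cytochrome c trigger plus (Z-DEVD)2-Rh110 caspase-3 substrate; Times: compound with Apaf-1, dATP, procaspase-3 30 min, then 50 min reaction, room temperature; Technique: Rh110 fluorescence intensity.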
UBC13 polyUb: blocks human UBC13 polyubiquitin chain formation | P61088 | TR-FRET | inhibition, % at 20 µM | 330,000 tested, 0.47% active | AID 485273; in the data active = inhibition above about 45%, passing the limit was not always enough
ANO1 block: inhibitors of mouse TMEM16A calcium-activated chloride channel; normalized B-score (activity score, 25-100; higher = stronger inhibition) at 10 µM; 310,000 tested, 1.2% active; HEK293 TMEM16A/YFP iodide influx fluorescence, ionomycin; Q8BHY3;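 active = ratio plate-corrected score three or more library SD toward inhibition, starting fluorescence score within five deviations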;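 note: score derived from kinetic fluorescence span divided by baseline fluorescence per well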
Target sequence (Q8BHY3 whole entry, looked up): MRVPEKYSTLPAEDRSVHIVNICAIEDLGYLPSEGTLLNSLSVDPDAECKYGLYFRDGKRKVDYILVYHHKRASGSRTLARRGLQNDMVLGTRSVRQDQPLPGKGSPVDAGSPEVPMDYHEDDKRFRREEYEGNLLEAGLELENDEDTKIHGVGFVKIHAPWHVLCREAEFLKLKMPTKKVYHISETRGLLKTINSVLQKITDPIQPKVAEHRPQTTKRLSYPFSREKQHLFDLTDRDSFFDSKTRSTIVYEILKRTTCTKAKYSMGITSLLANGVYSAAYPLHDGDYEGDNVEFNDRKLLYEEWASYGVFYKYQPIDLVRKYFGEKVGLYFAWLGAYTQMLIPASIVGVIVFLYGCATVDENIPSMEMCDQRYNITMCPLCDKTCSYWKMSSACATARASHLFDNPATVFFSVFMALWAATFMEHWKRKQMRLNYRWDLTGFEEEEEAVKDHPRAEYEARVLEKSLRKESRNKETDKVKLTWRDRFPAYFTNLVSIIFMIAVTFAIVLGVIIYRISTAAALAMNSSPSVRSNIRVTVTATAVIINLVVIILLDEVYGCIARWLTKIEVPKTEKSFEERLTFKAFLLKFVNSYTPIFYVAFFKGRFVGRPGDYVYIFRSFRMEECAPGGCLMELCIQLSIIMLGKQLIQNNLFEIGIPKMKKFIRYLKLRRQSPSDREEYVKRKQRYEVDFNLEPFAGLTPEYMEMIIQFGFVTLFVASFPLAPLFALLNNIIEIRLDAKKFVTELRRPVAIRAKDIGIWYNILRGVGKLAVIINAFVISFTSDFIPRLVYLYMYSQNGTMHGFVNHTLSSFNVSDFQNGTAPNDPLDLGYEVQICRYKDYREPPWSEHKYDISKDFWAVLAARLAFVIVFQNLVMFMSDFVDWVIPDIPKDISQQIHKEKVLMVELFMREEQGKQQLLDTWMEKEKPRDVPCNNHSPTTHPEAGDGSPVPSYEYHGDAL
ANO1 activ: mouse TMEM16A channel activation, primary screen. 340,000 tested, 0.3% active. HEK293 TMEM16A/YFP-H148Q/I152L, iodide quench fluorescence; hits give low values. Q8BHY3. B-score at 10 µM;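 active = fluorescence-ratio B-score plate-corrected deviation score at least 3 library SD below zero, with starting fluorescence score within 5 deviations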;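 note: channel opened by trigger with iodide after compound preincubation; score built on the fluorescence ratio of max minus min over baseline; more negative score means more quench and so TMEM16A activation or potentiation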
TMEM16A reconf: reconfirmed blocker of mouse TMEM16A calcium-activated chloride channel; HEK293 TMEM16A/YFP-H148Q, iodide quench fluorescence; ionomycin added to raise cell calcium; 2,300 tested, 39% active; inhibition, % at 10 µM; shares compounds with ANO1 block;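 active = mean duplicate percent inhibition, scaled so buffer wells are 0 and the reference blocker 100, over three buffer SD above buffer mean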
HEK293 Ca mobil: counter-screen for TMEM16A inhibitors: effect on calcium mobilization. shares compounds with ANO1 block. TMEM16A/YFP HEK293, Fluo4 calcium mobilization. calcium response (% of ionomycin), % at 10 µM. 2,300 tested, 2% active;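 active = duplicate-averaged calcium signal over 20% of the ionomycin maximum, relative to buffer baseline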;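 note: each well's signal is peak minus trough fluorescence divided by its pre-addition baseline; 0% = buffer wells and 100% = ionomycin wells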
Parental YFP cnt: acts in parental YFP-HEK293 cells lacking TMEM16A, counter-screen; shares compounds with ANO1 block; iodide YFP quench, ionomycin; 2,300 tested, under 10 active; YFP ratio F(max-min)/F0 at 10 µM;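 active = yellow fluorescent protein signal ratio exceeding the buffer control mean by over 5 SD of those controls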;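 note: ratio is mean of duplicate wells from kinetic YFP trace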
ClC-1 rat inh: rat ClC-1 inhibition, TMEM16A specificity screen. shares compounds with ANO1 block. CHO ClC-1-YFP, iodide influx fluorescence quench; iodide control reads 0, buffer control 100. ratio percent, % at 10 µM. 2,300 tested, under 10 active. AID 652236;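 active = duplicate-mean ratio percent above the mean of iodide-only control wells, which defines zero, plus 5 of their SD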;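 note: higher percent means stronger block of ClC-1 iodide influx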
Starred values were filed as active, the others as inactive; ! = repeats disagree.

Results for COc1ccc(C[C@@H]2CN3C(=NC[C@@H]3C)N2C[C@H](C)NC(=O)CCC2CCCCC2)cc1 ?
FID counter: 8; Apaf-1 inh: 14; UBC13 polyUb: 2; ANO1 block: inactive; ANO1 activ: inactive

What do the screens show for `CCOc1ccc(Cc2c(Cl)nc(SC)nc2N(C)C)cc1`?
FID counter: 4; Apaf-1 inh: 3; UBC13 polyUb: 0; ANO1 block: 25*; ANO1 activ: inactive; TMEM16A reconf: inactive; HEK293 Ca mobil: inactive; Parental YFP cnt: -1.3; ClC-1 rat inh: -12

Results for CC1CN(c2nc(N(C)c3ccccc3)nc(N)c2[N+](=O)[O-])CC(C)O1 (stereo not drawn) ?
FID counter: -39; Apaf-1 inh: 11; UBC13 polyUb: 0; ANO1 block: inactive; ANO1 activ: inactive

How did CC(C)(C)c1ccc(NC(=O)COc2ccc(-n3ccnc3)cc2)cc1 do in these assays?
FID counter: -11; Apaf-1 inh: 12; UBC13 polyUb: 0; ANO1 block: 100*; ANO1 activ: inactive; TMEM16A reconf: 44%*; HEK293 Ca mobil: inactive; Parental YFP cnt: -0.99; ClC-1 rat inh: -10

What do the screens show for `CCc1ccc(-c2nc(CSCC(=O)NC3CC3)c(C)o2)cc1`?
FID counter: -40; Apaf-1 inh: -6; UBC13 polyUb: -1; ANO1 block: inactive; ANO1 activ: inactive

What do the screens show for `CC[C@@H](C)[C@@H]1CN([C@@H](C)CN2CCC[C@H]2CN2C(N)=NC[C@H]2CC(C)C)C(=N)N1CCCC1CCCC1`?
Apaf-1 inh: 34; UBC13 polyUb: 44

Results for CCCc1nnc(NC(=O)C(CC)OC(=O)c2cc(C)nc3ccccc23)s1 (stereo not drawn) ?
FID counter: -25; Apaf-1 inh: 16; UBC13 polyUb: 0; ANO1 block: 100*; ANO1 activ: inactive; TMEM16A reconf: inactive; HEK293 Ca mobil: inactive; Parental YFP cnt: -1.1; ClC-1 rat inh: -16

How did CCc1ccc(-c2nc(CSCC(=O)N3CCN(c4ncccn4)CC3)c(C)o2)cc1 do in these assays?
FID counter: -18; Apaf-1 inh: 16; UBC13 polyUb: 4; ANO1 block: 25*; ANO1 activ: inactive; TMEM16A reconf: inactive; HEK293 Ca mobil: inactive; Parental YFP cnt: -1; ClC-1 rat inh: -11

Results for C/C(=N\NC(=O)C1CC1(c1ccccc1)c1ccccc1)c1cccc([N+](=O)[O-])c1 (stereo not drawn) ?
FID counter: 1; Apaf-1 inh: 20; UBC13 polyUb: -4; ANO1 block: inactive; ANO1 activ: inactive

What do the screens show for `COc1cc(NCc2ccccc2O)c2ncccc2c1`?
FID counter: -7; Apaf-1 inh: 18; UBC13 polyUb: -5; ANO1 activ: inactive

How did C#CCOCCOCCOCCNc1nc(N2CCN(C(=O)[C@H](Cc3cc4ccccc4[nH]3)n3cc([C@@H](N)Cc4ccc(O)cc4)nn3)CC2)nc(N2CCN(C(=O)[C@H](Cc3cc4ccccc4[nH]3)n3cc([C@@H](N)CC(C)C)nn3)CC2)n1 do in these assays?
ANO1 activ: inactive

How did CCCC1(CCC)NC(=O)N(CC(=O)Nc2cccc(OC)c2)C1=O do in these assays?
FID counter: -10; Apaf-1 inh: 3; UBC13 polyUb: 0; ANO1 block: 100*; ANO1 activ: inactive; TMEM16A reconf: inactive; HEK293 Ca mobil: inactive; Parental YFP cnt: -1.1; ClC-1 rat inh: -10

What do the screens show for `CSc1cccc(NC(=O)/C=C/c2ccc(Cl)cc2)c1`?
FID counter: -3; Apaf-1 inh: 16; UBC13 polyUb: -17; ANO1 block: 100*; ANO1 activ: inactive; TMEM16A reconf: 62%*; HEK293 Ca mobil: inactive; Parental YFP cnt: -1; ClC-1 rat inh: -8

Results for Cc1nnsc1C(=O)NC1CCCc2c1cnn2-c1ccccc1F (stereo not drawn) ?
FID counter: -15; Apaf-1 inh: 2; UBC13 polyUb: -4; ANO1 block: 100*; ANO1 activ: inactive; TMEM16A reconf: inactive; HEK293 Ca mobil: inactive; Parental YFP cnt: -1.3; ClC-1 rat inh: -6

What do the screens show for `COc1ccc(CC(=O)Nc2oc(-c3ccccc3)c(-c3ccccc3)c2C#N)cc1OC`?
FID counter: -8; Apaf-1 inh: 10; UBC13 polyUb: -7; ANO1 block: inactive; ANO1 activ: inactive

What do the screens show for `c1ccc(CN2CCN(c3ncnc4c3[nH]c3ccccc34)CC2)cc1`?
FID counter: 5; Apaf-1 inh: 13; UBC13 polyUb: 3; ANO1 block: 100*; ANO1 activ: inactive; TMEM16A reconf: 19%*; HEK293 Ca mobil: inactive; Parental YFP cnt: -0.99; ClC-1 rat inh: -24

What do the screens show for `Nn1c(SCC(=O)Nc2cc(S(=O)(=O)N3CCOCC3)ccc2Cl)nnc1-c1cccnc1`?
FID counter: -2; Apaf-1 inh: -16; UBC13 polyUb: 10; ANO1 block: inactive; ANO1 activ: inactive

How did Cc1ccc(C)c(N(CC(=O)NC2CCCCC2)C(=O)CCC(=O)Nc2ccccn2)c1 do in these assays?
FID counter: -40

How did Cc1ccc(CNC(=O)CNS(=O)(=O)c2ccc3c(c2)C(C)(C)C(=O)N3C)cc1 do in these assays?
FID counter: -22; Apaf-1 inh: -4; UBC13 polyUb: -6; ANO1 block: inactive; ANO1 activ: inactive

Results for Cc1cc(-c2ccc(S(=O)(=O)N(C)c3ccc(C)c(C)c3)s2)on1 ?
FID counter: -18; Apaf-1 inh: 16; UBC13 polyUb: 1; ANO1 block: inactive; ANO1 activ: inactive

Results for COc1ccc2[nH]c3c(N4CC(C)OC(C)C4)ncnc3c2c1 (stereo not drawn) ?
FID counter: -10; Apaf-1 inh: 7; UBC13 polyUb: 10; ANO1 block: inactive

What do the screens show for `CCOC(=O)c1csc(NC(=O)c2ccc(S(=O)(=O)N(C)C)cc2)n1`?
FID counter: -16; Apaf-1 inh: -26; UBC13 polyUb: -8; ANO1 block: inactive; ANO1 activ: inactive
